Measurements: ChEMBL document CHEMBL1137343, “4-arylazo-3,5-diamino-1H-pyrazole CDK inhibitors: SAR study, crystal structure in complex with CDK2, selectivity, and cellular effects” (J Med Chem, 2006)
Active and inactive are the calls of the source. No cut-off for these calls is given here.

Key:
[1] = molecular target: Glycogen synthase kinase-3 beta (Homo sapiens) (UniProt P49841); assay: Activity of GSK3-beta at 10 uM
Method in brief: (§1)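 Radiometric kinase assay at 10 µM inhibitor, run in duplicate. c-Abl, CHK1, GSK3β, p70S6K, PKA and PKBα were run in 8 mM MOPS pH 7.0 with 0.2 mM EDTA. MAPK1 and SAPK2α were run in 25 mM Tris pH 7.5 with 0.02 mM EGTA. CK2 was run in 20 mM HEPES pH 7.6, 0.15 M NaCl, 0.1 mM EDTA, 2 mM DTT and 0.1% Triton X-100. All had 10 mM Mg-acetate, 10 µM ATP, [γ-33P]ATP and a peptide substrate; 40 min; H3PO4 stop; P30 filter; scintillation counting.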

[2] = molecular target: Cyclin-dependent kinase 2/cyclin E (Homo sapiens) (UniProt P24864+P24941+O96020); assay: Activity of CDK2/Cyclin E at 10 uM; type: protein-complex assay
HT-29 [3] = assay: Inhibition of EpCAM mRNA synthesis in HT29 cells measured as number of copies per 10^6 cells by RT PCR at 50 uM after 12 hrs; type: functional, Homo sapiens
Method in brief: (§2)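 HT-29 cells (5 × 10⁶) treated for 3, 6 or 12 h; total RNA extracted with TRI reagent, 3 µg reverse transcribed with random primers and M-MLV RT (42 °C, 60 min). Absolute transcript copies quantified by TaqMan real-time PCR, 50 cycles, against diluted gene-specific amplicon standards (30–1 000 000 copies); duplicate PCR per sample; values are means of four determinations ± SD.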

HT-29 [4] = assay: Inhibition of CEA mRNA synthesis in HT29 cells measured as number of copies per 10^6 cells by RT PCR at 50 uM after 6 hrs; type: functional, Homo sapiens
Method in brief: (§3)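 HT-29 cells were treated 3, 6 or 12 h; total RNA extracted with TRI reagent. 3 µg RNA reverse-transcribed with random primers and M-MLV RT at 42 °C for 60 min. CEA transcripts quantified by TaqMan real-time PCR: 50 cycles of 95 °C 15 s and 65 °C 15 s. Absolute copies came from amplicon standards of 30 to 10^6 copies, expressed per 10^6 cells. Samples run in duplicate PCR; values average of four determinations ± SD.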

HT-29 [5] = assay: Cell cycle arrest in HT29 cells by accumulation at G0/G1 phase at 50 uM after 6 hrs; type: functional, Homo sapiens
Method in brief: (§4)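 Subconfluent, asynchronous HT-29 cells were treated 3, 6 or 12 h, then pulsed with 10 µM BrdU for 30 min at 37 °C. Cells were fixed in ice-cold 70% ethanol, DNA denatured in 2 M HCl and neutralised with borate. Staining used FITC anti-BrdU, then propidium iodide (0.1 mg/mL) with RNase A. Analysis by flow cytometry with 488 nm laser.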

[6] = molecular target: Mitogen-activated protein kinase 14 (Homo sapiens) (UniProt Q16539); assay: Activity of SAPK2-alpha at 10 uM; method in brief: as §1
MCF7 [7] = assay: Decrease in pRb phosphorylation in MCF7 cells after 24 hrs at 50 uM; type: functional, cell-based; details: Homo sapiens
Method in brief: (§5)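 MCF7 cells were treated 24 h, lysed in Laemmli buffer and run on 10% SDS-PAGE. Proteins were blotted to nitrocellulose; loading checked with Ponceau-S; blocked with 5% milk in PBS-Tween. Specific antibodies applied overnight (pRb phosphosites Ser780, Ser807, Thr821; p53; p21WAF1), then peroxidase secondary at 1:2000 with ECL detection.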

HT-29 [8] = assay: Inhibition of EpCAM mRNA synthesis in HT29 cells measured as number of copies per 10^6 cells by RT PCR at 50 uM after 6 hrs; type: functional, Homo sapiens; method in brief: as §2
[9] = molecular target: Cyclin-dependent kinase 1/cyclin B (Homo sapiens, UniProt P06493); assay: Inhibition of CDK1/Cyclin B in presence of 100 uM ATP; type: protein-complex assay
[10] = molecular target: Serine/threonine-protein kinase Chk1 (Homo sapiens) (UniProt O14757); assay: Activity of CHK1 at 10 uM; method in brief: as §1
HT-29 [11] = assay: Inhibition of EpCAM mRNA synthesis in HT29 cells measured as number of copies per 10^6 cells by RT PCR at 50 uM after 3 hrs; type: functional, Homo sapiens; method in brief: as §2
[12] = molecular target: Cyclin-dependent kinase 4/cyclin D1 (Homo sapiens, UniProt P11802); assay: Inhibition of CDK4/Cyclin D1 in presence of 100 uM ATP; type: protein-complex assay
MCF7 (Homo sapiens) = assay: Reduction of RNA polymerase 2 CTD phosphorylation in MCF7 cells after 24 hrs
[13] = molecular target: Cyclin-dependent kinase 2/cyclin A (Homo sapiens, UniProt P24941); assay: Inhibition of CDK2/Cyclin A in presence of 100 uM ATP; type: protein-complex assay
MCF7 [14] = assay: Increase in p21 WAF1 expression level in MCF7 cells at 50 uM after 24 hrs; type: functional, cell-based; details: Homo sapiens; method in brief: as §5
HT-29 [15] = assay: Inhibition of CEA mRNA synthesis in HT29 cells measured as number of copies per 10^6 cells by RT PCR at 50 uM after 3 hrs; type: functional, Homo sapiens; method in brief: as §3
[16] = molecular target: cAMP-dependent protein kinase (PKA) (Homo sapiens) (UniProt P22694+P17612+P22612); assay: Activity of PKA at 10 uM; type: protein assay; method in brief: as §1
[17] = molecular target: CDK9/cyclin T1 (Homo sapiens) (UniProt O60563+P50750); assay: Activity of CDK9/Cyclin T1 at 10 uM; type: protein-complex assay
HT-29 [18] = assay: Inhibition of GAPDH mRNA synthesis in HT29 cells measured as number of copies per 10^6 cells by RT PCR at 50 uM after 6 hrs; type: functional, Homo sapiens; method in brief: as §2
MCF7 [19] = assay: Increase in p53 expression level in MCF7 cells at 50 uM after 24 hrs; type: functional, cell-based; details: Homo sapiens; method in brief: as §5
HT-29 [20] = assay: Cell cycle arrest in HT29 cells by accumulation at G0/G1 phase at 50 uM after 12 hrs; type: functional, Homo sapiens; method in brief: as §4
HT-29 [21] = assay: Cell cycle arrest in HT29 cells by accumulation at S phase at 50 uM after 6 hrs; type: functional, Homo sapiens; method in brief: as §4
[22] = molecular target: T1, Cyclin-dependent kinase 2/cyclin E (Homo sapiens, UniProt P24941); assay: Inhibition of CDK2/Cyclin E; type: protein-complex assay; details: read-out: Ki app
Method in brief: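 CDK2-cyclin E made in Sf9 insect cells co-infected with baculoviral constructs, purified on NiNTA. Assayed with 1 mg/mL histone H1, 15 µM ATP plus 0.05 µCi [γ-33P]ATP, in 50 mM HEPES, 10 mM MgCl2, 5 mM EGTA, 10 mM 2-glycerolphosphate, 1 mM NaF, 1 mM DTT, pH 7.4. Activity expressed as percentage of maximum; IC50 taken from dose-response curves.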

G-361 = assay: Viability of G361 cells at 100 uM; type: functional, Homo sapiens
Method in brief: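 Cells grown in DMEM with 10% FCS and 4 mM glutamine at 37 °C, plated in 96-well format, preincubated 12 h, then exposed 72 h. Live cells measured by Calcein AM (1 h) fluorescence at 485/538 nm; % viable cells given at 100 µM compound.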

[23] = molecular target: T1, Cyclin-dependent kinase 2/cyclin E; assay: Inhibition of CDK2/Cyclin E in presence of 100 uM ATP; type: protein-complex assay
[24] = molecular target: Tyrosine-protein kinase ABL1 (Homo sapiens) (UniProt P00519); assay: Activity of c-ABL at 10 uM; method in brief: as §1
[25] = molecular target: RAC-alpha serine/threonine-protein kinase (Homo sapiens) (UniProt P31749); assay: Activity of PKBalpha at 10 uM; method in brief: as §1
RAC-alpha serine/threonine-protein kinase (Homo sapiens), sequence (P31749 whole entry): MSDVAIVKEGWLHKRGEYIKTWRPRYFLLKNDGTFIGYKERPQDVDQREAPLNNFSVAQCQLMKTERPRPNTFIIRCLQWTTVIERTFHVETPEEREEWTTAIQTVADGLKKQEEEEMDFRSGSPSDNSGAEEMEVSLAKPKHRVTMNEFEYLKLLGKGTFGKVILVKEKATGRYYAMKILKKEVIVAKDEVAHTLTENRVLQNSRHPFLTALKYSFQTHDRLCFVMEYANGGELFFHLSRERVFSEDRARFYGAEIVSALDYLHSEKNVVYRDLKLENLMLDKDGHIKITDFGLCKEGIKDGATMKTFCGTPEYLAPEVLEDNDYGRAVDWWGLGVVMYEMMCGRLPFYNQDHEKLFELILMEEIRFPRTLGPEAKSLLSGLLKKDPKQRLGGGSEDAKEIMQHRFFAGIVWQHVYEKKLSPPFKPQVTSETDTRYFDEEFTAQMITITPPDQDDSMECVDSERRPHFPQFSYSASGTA

Tyrosine-protein kinase ABL1 (Homo sapiens), sequence (P00519 whole entry): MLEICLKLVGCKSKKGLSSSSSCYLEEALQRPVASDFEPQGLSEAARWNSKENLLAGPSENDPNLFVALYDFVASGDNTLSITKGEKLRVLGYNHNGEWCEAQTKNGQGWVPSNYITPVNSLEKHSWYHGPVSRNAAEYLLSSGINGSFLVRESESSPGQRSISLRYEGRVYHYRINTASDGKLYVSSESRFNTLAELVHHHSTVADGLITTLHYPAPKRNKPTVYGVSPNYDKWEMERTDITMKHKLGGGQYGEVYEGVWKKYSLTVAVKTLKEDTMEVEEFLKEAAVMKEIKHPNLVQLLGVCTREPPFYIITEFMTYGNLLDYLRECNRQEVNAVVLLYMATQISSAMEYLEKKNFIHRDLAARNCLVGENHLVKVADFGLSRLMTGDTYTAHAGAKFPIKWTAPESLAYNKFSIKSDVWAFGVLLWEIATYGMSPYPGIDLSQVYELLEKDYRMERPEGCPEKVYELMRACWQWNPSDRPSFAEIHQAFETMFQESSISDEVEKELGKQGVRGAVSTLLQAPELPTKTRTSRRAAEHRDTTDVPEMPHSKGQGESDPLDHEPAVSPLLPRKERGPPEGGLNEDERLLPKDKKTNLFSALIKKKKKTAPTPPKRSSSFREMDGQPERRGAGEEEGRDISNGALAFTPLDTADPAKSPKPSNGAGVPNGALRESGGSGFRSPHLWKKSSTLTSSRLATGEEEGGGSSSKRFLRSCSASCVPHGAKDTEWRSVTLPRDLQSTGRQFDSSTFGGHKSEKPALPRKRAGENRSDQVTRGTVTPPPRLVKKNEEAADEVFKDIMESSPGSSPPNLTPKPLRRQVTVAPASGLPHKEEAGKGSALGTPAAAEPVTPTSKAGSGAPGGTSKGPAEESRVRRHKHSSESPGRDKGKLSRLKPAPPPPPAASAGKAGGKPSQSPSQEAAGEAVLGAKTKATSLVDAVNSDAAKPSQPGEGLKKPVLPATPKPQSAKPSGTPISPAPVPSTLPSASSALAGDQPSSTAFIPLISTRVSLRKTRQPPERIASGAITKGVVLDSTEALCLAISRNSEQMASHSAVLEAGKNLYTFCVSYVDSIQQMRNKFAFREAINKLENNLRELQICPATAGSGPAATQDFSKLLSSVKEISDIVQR
Glycogen synthase kinase-3 beta (Homo sapiens), sequence (P49841 whole entry, looked up): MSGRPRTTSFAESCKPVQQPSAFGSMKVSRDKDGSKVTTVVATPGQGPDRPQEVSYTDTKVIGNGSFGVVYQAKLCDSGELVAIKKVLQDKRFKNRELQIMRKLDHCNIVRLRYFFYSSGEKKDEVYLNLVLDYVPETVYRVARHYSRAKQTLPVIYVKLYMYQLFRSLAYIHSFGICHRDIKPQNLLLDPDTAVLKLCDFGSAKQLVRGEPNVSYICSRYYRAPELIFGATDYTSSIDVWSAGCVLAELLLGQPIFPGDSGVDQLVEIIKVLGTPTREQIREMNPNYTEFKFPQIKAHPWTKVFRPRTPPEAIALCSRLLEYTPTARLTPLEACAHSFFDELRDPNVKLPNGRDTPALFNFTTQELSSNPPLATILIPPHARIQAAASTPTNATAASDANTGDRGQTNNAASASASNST
Cyclin-dependent kinase 4/cyclin D1, sequence (P11802 whole entry): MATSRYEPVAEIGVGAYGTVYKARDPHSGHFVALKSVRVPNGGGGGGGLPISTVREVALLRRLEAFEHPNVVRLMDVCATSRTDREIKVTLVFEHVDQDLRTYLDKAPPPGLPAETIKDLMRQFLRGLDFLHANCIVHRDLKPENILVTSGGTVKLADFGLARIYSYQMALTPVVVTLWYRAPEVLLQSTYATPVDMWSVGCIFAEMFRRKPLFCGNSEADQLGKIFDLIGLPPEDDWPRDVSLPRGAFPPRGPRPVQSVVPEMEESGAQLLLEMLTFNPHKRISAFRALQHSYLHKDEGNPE
Cyclin-dependent kinase 4/cyclin D1, sequence (P24385 whole entry, further chain): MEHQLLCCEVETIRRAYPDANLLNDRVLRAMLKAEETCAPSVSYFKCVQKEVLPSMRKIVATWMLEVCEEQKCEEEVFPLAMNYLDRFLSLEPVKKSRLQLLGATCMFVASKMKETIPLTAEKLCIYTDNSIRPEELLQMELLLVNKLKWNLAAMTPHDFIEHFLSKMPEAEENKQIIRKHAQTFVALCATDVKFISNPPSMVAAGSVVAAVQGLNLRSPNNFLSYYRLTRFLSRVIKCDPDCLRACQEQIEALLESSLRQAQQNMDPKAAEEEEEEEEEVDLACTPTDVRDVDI
Serine/threonine-protein kinase Chk1 (Homo sapiens), sequence (O14757 whole entry): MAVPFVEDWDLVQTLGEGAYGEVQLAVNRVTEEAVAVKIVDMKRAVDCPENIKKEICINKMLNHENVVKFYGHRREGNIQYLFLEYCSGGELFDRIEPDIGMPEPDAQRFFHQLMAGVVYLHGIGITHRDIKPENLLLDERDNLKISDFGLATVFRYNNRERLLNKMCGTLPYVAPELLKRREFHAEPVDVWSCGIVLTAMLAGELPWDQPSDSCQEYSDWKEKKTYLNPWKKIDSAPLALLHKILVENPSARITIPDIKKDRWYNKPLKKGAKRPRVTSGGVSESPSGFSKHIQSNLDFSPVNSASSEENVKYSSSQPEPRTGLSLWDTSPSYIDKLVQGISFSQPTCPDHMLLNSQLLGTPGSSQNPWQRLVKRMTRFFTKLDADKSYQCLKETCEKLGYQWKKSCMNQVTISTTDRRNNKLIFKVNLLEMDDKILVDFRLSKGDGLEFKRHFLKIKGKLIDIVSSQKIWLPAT
Mitogen-activated protein kinase 14 (Homo sapiens), sequence (Q16539 whole entry): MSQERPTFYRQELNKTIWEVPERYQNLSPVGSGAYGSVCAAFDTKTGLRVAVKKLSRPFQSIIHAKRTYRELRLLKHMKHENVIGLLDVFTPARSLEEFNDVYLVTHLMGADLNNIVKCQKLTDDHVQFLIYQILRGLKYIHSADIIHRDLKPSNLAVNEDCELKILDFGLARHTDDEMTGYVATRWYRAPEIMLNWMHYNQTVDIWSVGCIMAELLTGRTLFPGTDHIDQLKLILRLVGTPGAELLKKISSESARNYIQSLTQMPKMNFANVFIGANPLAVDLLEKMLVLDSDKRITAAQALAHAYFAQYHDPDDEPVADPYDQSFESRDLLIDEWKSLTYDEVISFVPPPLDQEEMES

Nc1n[nH]c(N)c1/N=N/c1ccc(O)cc1
residual activity [1]: 81% | residual activity [2]: 31% | Activity (HT-29 [3]): 2951620 | Activity (HT-29 [4]): 22620 | Activity (HT-29 [5]): 35.9% | residual activity [6]: 82% | Activity (MCF7 [7]): Active | Activity (HT-29 [8]): 5069600 | IC50 [9]: 44 µM | residual activity [10]: 89% | Activity (HT-29 [11]): 6047138 | IC50 [12]: 13.5 µM | Activity (MCF7 (Homo sapiens)): Active | IC50 [13]: 69 µM | Activity (MCF7 [14]): Active | Activity (HT-29 [15]): 27900 | residual activity [16]: 67% | residual activity [17]: 6.9% | Activity (HT-29 [18]): 3785908 | Activity (MCF7 [19]): Active | Activity (HT-29 [20]): 27.2% | Activity (HT-29 [21]): 54.2% | Ki [22]: 13.3 µM | Activity (G-361): 8.3% | IC50 [23]: 20 µM | residual activity [24]: 84% | residual activity [25]: 100%
